MrgX1 antagonist = human MrgX1 receptor antagonism, primary screen; Q96LB2; MRGX1-HEK293 calcium flux, Fluo-4, BAM8-22 antagonism; stronger effect = lower value; B-score at 10 µM; 310,000 compounds, 1.3% hits; AID 588676;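 active means calcium-response B-score plate-corrected more than 3 library SD below zero, starting fluorescence within 5 deviations, no agonist response on first addition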;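 further: peak minus trough fluorescence over baseline after final BAM8-22 challenge near maximal dose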
Target sequence (Q96LB2 whole entry, looked up): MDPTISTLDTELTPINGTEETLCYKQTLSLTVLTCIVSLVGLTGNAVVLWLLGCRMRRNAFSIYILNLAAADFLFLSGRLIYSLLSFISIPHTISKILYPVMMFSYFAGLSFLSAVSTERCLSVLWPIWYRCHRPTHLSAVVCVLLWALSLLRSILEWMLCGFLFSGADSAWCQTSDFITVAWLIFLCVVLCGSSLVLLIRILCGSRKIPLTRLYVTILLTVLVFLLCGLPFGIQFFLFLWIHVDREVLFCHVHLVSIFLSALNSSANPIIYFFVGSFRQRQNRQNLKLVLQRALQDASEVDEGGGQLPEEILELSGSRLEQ
MrgX1 ag = human MrgX1 receptor agonism, primary screen | Q96LB2 | MrgX1-HEK293 cells, Fluo-4 calcium fluorescence, agonist mode; stronger effect = higher value | B-score at 10 µM | 310,000 compounds, 0.44% hits | AID 588627;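 active means calcium response B-score plate-corrected fluorescence ratio at least 3 library SD, with starting fluorescence B-score inside 5 SD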
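Material – MrgX1-expressing HEK293 cells · Input – 15,000 cells seeded per well · Dosing – compound as first of three additions · Times – overnight seeding, then 1 h dark dye loading · Measured by – kinetic Fluo-4 NW fluorescence of intracellular calcium · Read-out – B-scored fluorescence response ratio · Benchmarks – positive and negative control wells on each plate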
MrgX1 allo act = human MrgX1 positive allosteric modulation, primary screen. Q96LB2. B-score at 10 µM. 310,000 compounds, 0.63% hits. MrgX1-HEK293, Fluo-4 calcium flux, FDSS; stronger effect = higher value;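 active means plate-corrected calcium response at least 3 library SD above typical, normal starting fluorescence, not activating the receptor alone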;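 further: compound read alongside a low EC10 to EC30 dose of BAM8-22 agonist; peak minus trough fluorescence over baseline measured at the second addition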
RGS4 block = inhibitors of human RGS4; P49798; HEK293 M3R/RGS4 inducible, Fluo-4 calcium flux; stronger effect = higher value; triggered by carbachol at its EC20; B-score at 10 µM; 310,000 compounds, 0.45% hits; AID 463165;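 active means B-score, a plate-corrected calcium signal, over three deviations above library mean, with baseline fluorescence within five deviations of library mean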;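 further: RGS4 expression induced by doxycycline in cells with stable M3 receptor; B-score is computed from the integrated fluorescence ratio over baseline after carbachol; higher B-score means a larger calcium signal and so more RGS4 inhibition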
Target sequence (P49798 whole entry, looked up): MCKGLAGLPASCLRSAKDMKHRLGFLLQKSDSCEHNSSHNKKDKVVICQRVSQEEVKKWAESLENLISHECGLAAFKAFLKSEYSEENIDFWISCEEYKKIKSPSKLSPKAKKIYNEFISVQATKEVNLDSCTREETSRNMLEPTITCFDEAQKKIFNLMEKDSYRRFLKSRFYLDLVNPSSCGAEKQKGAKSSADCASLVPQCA
RGS4 act = RGS4 potentiation or activation; 310,000 compounds, 0.92% hits; B-score at 10 µM; HEK293 M3R/inducible RGS4, carbachol calcium flux Fluo4; stronger effect = lower value;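 active means B-score of the integrated calcium signal more than 4 SD below the library mean, with starting fluorescence not abnormally high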;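 further: negative B-score means reduced calcium response which marks RGS4 activation or potentiation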
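Assay system: HEK293 FlpIn-TREx cells, stable M3R, doxycycline-inducible RGS4 / Probe or stimulus: carbachol, ECmax concentration / Times: overnight RGS4 induction, 30 min dye load 37 °C, 20 min compound RT / Signal: kinetic calcium fluorescence imaging with Fluo4-AM dye, 2 µM / Measure: Agonist-evoked peak-minus-minimum fluorescence over baseline, integrated ratio, B score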
MrgX1 antag conf = reconfirmed antagonist of human MrgX1 receptor signaling. shares compounds with MrgX1 antagonist. remaining BAM8-22 calcium response % of control (stronger effect = lower value), % at 10 µM. MrgX1-HEK293, BAM8-22 calcium flux, Fluo-4; stronger effect = lower value. 2,300 compounds, 19% hits;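 active means remaining agonist calcium response no higher than 100% minus 3 SD of agonist-only control wells, with starting fluorescence near control levels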;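 further: agonist BAM8-22 given at a near maximal EC90 to ECmax level; peak minus minimum fluorescence divided by baseline after agonist addition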
HEK293 Ca flux = MrgX1 antagonist counter-screen hit in parental HEK293 cells; shares compounds with MrgX1 antagonist; Fluo-4 calcium fluorescence, FDSS; fluorescence ratio F(max-min)/F0 at 10 µM; 4,000 compounds, 2% hits; AID 624111;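 active means duplicate-averaged calcium fluorescence ratio at least three times the standard deviation of buffer wells, a nonspecific response in parental cells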
HEK293 Ca counter = activity in parental HEK293 cells without MrgX1. shares compounds with MrgX1 antagonist. parental HEK293 calcium flux, Fluo-4 fluorescence ratio; stronger effect = higher value. fluorescence ratio F(max-min)/F0 at 10 µM. 4,000 compounds, 0.4% hits. AID 624114;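 active means calcium fluorescence ratio, averaged over duplicates, at least 3 SD of the buffer-well ratio, meaning a nonspecific response in receptor-free cells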;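 further: untransfected parental HEK293 lacking MrgX1 used as counterscreen for MrgX1 allosteric activators; fluorescence change taken during the second addition on a kinetic imager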
HEK293 Ca cntr2 = counter-screen for MrgX1 activators: effect in parental HEK293 cells; Fluo-4 calcium fluorescence (FDSS); stronger effect = higher value; fluorescence ratio F(max-min)/F0 at 10 µM; 4,000 compounds, 8.7% hits; AID 624115; shares compounds with MrgX1 antagonist;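 active means calcium fluorescence ratio at least three times the spread of buffer wells, meaning a non-specific response in parental cells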
Of the large screens only hits and unclear results are named; the others gave an inactive call (follow-up assays come after a bar, where shown). In the library only some 3.5% were active in any assay of this set; here they are far more common.

CN1c2ccccc2Oc2nnc(Cl)cc21	none
Cc1ccc(C(=O)CN2C(=O)C(=O)N(Cc3ccccc3)C2=O)cc1	MrgX1 antagonist -6.39 | MrgX1 antag conf 79.9% | HEK293 Ca flux inactive | HEK293 Ca counter inactive | HEK293 Ca cntr2 inactive
COc1cc(/C=C2\C(=N)N3N=C(S(=O)(=O)CC(C)C)SC3=NC2=O)ccc1OC(=O)c1ccco1	none
Cc1ccc2cc(CN(Cc3cccs3)Cc3nnnn3CC3CCCO3)c(=O)[nH]c2c1 (stereo not given)	MrgX1 antagonist -4.8 | MrgX1 antag conf inactive | HEK293 Ca flux inactive | HEK293 Ca counter inactive | HEK293 Ca cntr2 inactive
COC(=O)C(Cc1ccccc1)NC(=O)c1cc(=O)[nH]c2ccccc12 (stereo not given)	MrgX1 antagonist -4.74 | MrgX1 antag conf inactive | HEK293 Ca flux inactive | HEK293 Ca counter inactive | HEK293 Ca cntr2 inactive
CC1(C)CC(=O)C=C(NCCO)C1	MrgX1 antagonist -4.73 | MrgX1 antag conf inactive | HEK293 Ca flux inactive | HEK293 Ca counter inactive | HEK293 Ca cntr2 inactive
COc1ccc(-c2csc(NC(=O)CSc3nc(C)nc4sc(C(=O)O)c(C)c34)n2)cc1	MrgX1 antagonist -6.43 | MrgX1 antag conf 71.5% | HEK293 Ca flux inactive | HEK293 Ca counter inactive | HEK293 Ca cntr2 inactive
CCOC(=O)C1(Cc2cccc(Cl)c2)CCCN(C(=O)C(C)(C)C)C1 (stereo not given)	none
O=C(c1cc(F)c(F)cc1Cl)N1CCOCC1	none
COc1ccccc1NC(=O)Cc1noc(CSc2nnc(N)s2)n1	MrgX1 antagonist -7.7 | MrgX1 antag conf inactive | HEK293 Ca flux inactive | HEK293 Ca counter inactive | HEK293 Ca cntr2 inactive
N#Cc1sc(=O)[nH]c1Cl	none
OCC1(CCOc2ccccc2)CCN(Cc2nc3ccc(F)cc3[nH]2)CC1	none
CN1CCN(CC#CCC(O)(c2ccccc2)c2ccccc2)CC1	none
CCc1ccc2c(c1)C(NC(C)=O)C(=O)N2CCN1CCOCC1 (stereo not given)	MrgX1 antagonist -9.7 | MrgX1 antag conf inactive | HEK293 Ca flux inactive | HEK293 Ca counter inactive | HEK293 Ca cntr2 inactive
FC(F)(F)c1cccc(NC(=S)NCc2ccccc2)c1	MrgX1 antagonist -5.4 | MrgX1 antag conf inactive | HEK293 Ca flux inactive | HEK293 Ca counter inactive | HEK293 Ca cntr2 58
O=C(CN1C(=O)NC2(CCCCC2)C1=O)Nc1cccc(S(=O)(=O)N2CCOCC2)c1	MrgX1 antagonist -5.4 | MrgX1 antag conf inactive | HEK293 Ca flux inactive | HEK293 Ca counter inactive | HEK293 Ca cntr2 inactive
Cc1cc2c(Nc3cccc(O)c3)ncnc2s1	none
CN(C(=O)c1ccoc1)c1ccc2ccccc2c1	none
CCCCCCSc1ccc([C@H]2N[C@@](CC(C)C)(C(=O)OC)[C@H]3C(=O)N(C)C(=O)[C@@H]23)cc1OC	none
CCCC[C@@H]1CNC(=O)C(=O)N1CC(C)(C)C	MrgX1 antagonist -7.17 | MrgX1 antag conf inactive | HEK293 Ca flux inactive | HEK293 Ca counter inactive | HEK293 Ca cntr2 inactive
O=C(c1nc2ccccn2c1CN1CCC(Cc2ccccc2)CC1)N1CCCC1	none
COc1ccc(Cc2nnc(SCC(=O)c3ccc4c(c3)NC(=O)CO4)o2)cc1	none
CC1=C(C(N)=O)C(c2cccc(O)c2)n2nc(CCCO)nc2N1 (stereo not given)	MrgX1 antagonist -4.71 | MrgX1 antag conf inactive | HEK293 Ca flux inactive | HEK293 Ca counter inactive | HEK293 Ca cntr2 inactive
CCn1c(=O)n(CC)c2cc(S(=O)(=O)Nc3c(C)cccc3C)ccc21	none
O=S(=O)(c1ccccc1)N1CCN(Cc2cccc(Cl)c2)CC1	MrgX1 antagonist -6.9 (no result: RGS4 block, RGS4 act) | MrgX1 antag conf inactive | HEK293 Ca flux inactive | HEK293 Ca counter inactive | HEK293 Ca cntr2 inactive
COc1cccc(C(=O)NCC(=O)NCc2cc(=O)n(C)c(=O)n2C)c1	none
O=C(Nc1ccccc1)c1cccc(N2CCCC2=O)c1	MrgX1 antagonist -6.7 | MrgX1 antag conf inactive | HEK293 Ca flux inactive | HEK293 Ca counter inactive | HEK293 Ca cntr2 inactive
O=C(O)c1ccc(-n2nc(C(F)(F)F)cc2-c2cccs2)cc1	none
CCOc1ccc(N(CC(=O)NCc2ccccc2)C(=O)Cn2nnc(-c3ccc(C)o3)n2)cc1	none
CS(=O)(=O)c1ccccc1-c1nnc(NC(=O)c2ccc(S(=O)(=O)N3CCCC3)cc2)o1	none
CCc1cccc(NC(=O)CCCn2nc(C)c3c(C)n(-c4ccccc4)nc3c2=O)c1	none
COc1ccc2c(c1)OC[C@H]1[C@H]2N2C(=O)c3cc(Br)ccc3NC(=O)[C@@]2(C)[C@H]1c1ccccc1	MrgX1 antagonist -7.6 (no result: RGS4 block, RGS4 act) | MrgX1 antag conf 79% | HEK293 Ca flux inactive | HEK293 Ca counter inactive | HEK293 Ca cntr2 inactive
Cc1ccc(NC(=O)c2sccc2C)cc1S(=O)(=O)N(C)C	MrgX1 antagonist -5.2 | MrgX1 antag conf inactive | HEK293 Ca flux inactive | HEK293 Ca counter inactive | HEK293 Ca cntr2 inactive
COc1ccccc1NS(=O)(=O)c1cc(C(=O)NCC(c2ccco2)N(C)C)ccc1C (stereo not given)	none
CC[C@H](C)[C@@H](C(=O)NCCCCCCCCCCC(=O)N1CCN(C(=O)OC(C)(C)C)CC1)n1cc(CCCCCNC(=O)OC(C)(C)C)nn1	MrgX1 antagonist -12.5 (no result: RGS4 block, RGS4 act) | MrgX1 antag conf 43.9% | HEK293 Ca flux inactive | HEK293 Ca counter inactive | HEK293 Ca cntr2 inactive
CC(C)(C)NC(=S)Nc1cccc(C(F)(F)F)c1	MrgX1 antagonist -5.2 | MrgX1 antag conf inactive | HEK293 Ca flux inactive | HEK293 Ca counter inactive | HEK293 Ca cntr2 inactive
O=C(NCCc1ccccc1)NC1CCCCC1	MrgX1 antagonist -4.8 | MrgX1 antag conf inactive | HEK293 Ca flux inactive | HEK293 Ca counter inactive | HEK293 Ca cntr2 inactive
CS(=O)(=O)Nc1nc2ccccc2[nH]1	none
CCN(CC)C(=O)c1ccccc1NC(=O)CN1C(=O)c2ccccc2S1(=O)=O	none
CC1=NOC(=O)/C1=C\c1ccc(-c2ccc(Br)cc2)o1	none (no result: MrgX1 antagonist, MrgX1 ag, MrgX1 allo act)
COc1ccc(Cl)cc1NC(=O)CN(C)C(=O)c1ccc(N2CCCCC2)c([N+](=O)[O-])c1	none
CC1Cc2cc(-c3csc(NC(=O)Cc4cccs4)n3)ccc2N1S(C)(=O)=O (stereo not given)	MrgX1 antagonist -4.8 | MrgX1 antag conf 50% | HEK293 Ca flux inactive | HEK293 Ca counter inactive | HEK293 Ca cntr2 inactive
CCC(=O)N(Cc1cc2cccc(C)c2[nH]c1=O)c1ccccc1OC	MrgX1 antagonist -5.3 | MrgX1 antag conf inactive | HEK293 Ca flux inactive | HEK293 Ca counter inactive | HEK293 Ca cntr2 inactive

Bioassay records: PubChem BioAssay, Johns Hopkins Ion Channel Center
